{"source": "ChEMBL document CHEMBL1165892", "about": "“Cell cycle disruption and apoptotic activity of 3-aminothiazolo[3,2-a]benzimidazole-2-carbonitrile and its homologues” (2010)", "key": {"MDA-MB-231 [1]": {"test_system": "MDA-MB-231", "assay": "Cell cycle arrest in human MDA-MB-231 cells assessed as accumulation at G2/M phase at 100 uM after 48 hrs using propidium staining by flow cytometry", "type": "functional", "in_short": "(§1)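 MDA-MB-231 cells were grown in RPMI 1640 with 100 ml/l FBS, 100 U/ml penicillin and 100 U/ml streptomycin. They were seeded in 60 mm dishes and held 24 h at 37 °C in humidified 50 ml/l CO₂. Cells were exposed for 24, 48 or 72 h, then resuspended in 50 mM Na citrate with propidium iodide for 30 min. DNA content was read by flow cytometry and phase percentages derived from histograms. Data are representative of three independent experiments.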"}, "MDA-MB-231 [2]": {"test_system": "MDA-MB-231", "assay": "Cell cycle arrest in human MDA-MB-231 cells assessed as accumulation at G2/M phase at 100 uM after 24 hrs using propidium staining by flow cytometry", "type": "functional", "in_short": "as §1"}, "MDA-MB-231 [3]": {"test_system": "MDA-MB-231", "assay": "Induction of apoptosis in human MDA-MB-231 cells at 100 uM after 24 hrs using annexin V staining by flow cytometry", "type": "functional", "in_short": "(§2)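 MDA-MB-231 cells were cultured in RPMI 1640 with 100 ml/l FBS and penicillin/streptomycin, then exposed for 24, 48 or 72 h. Harvested cells were stained with annexin V-FITC plus PI using a commercial kit per the manufacturer. Flow cytometry read emission at 530 and […], 10,000 cells per determination. Quadrants scored normal, early apoptotic, late apoptotic and necrotic cells. Results are representative of three experiments.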"}, "MDA-MB-231 [4]": {"test_system": "MDA-MB-231", "assay": "Induction of apoptosis in human MDA-MB-231 cells at 100 uM after 48 hrs using annexin V staining by flow cytometry", "type": "functional", "in_short": "as §2"}, "MDA-MB-231 [5]": {"test_system": "MDA-MB-231", "assay": "Induction of apoptosis in human MDA-MB-231 cells at 100 uM after 72 hrs using annexin V staining by flow cytometry", "type": "functional", "in_short": "as §2"}, "MDA-MB-231 [6]": {"test_system": "MDA-MB-231", "assay": "Cell cycle arrest in human MDA-MB-231 cells decrease of cells at G1 phase at 100 uM after 24 to 72 hrs using propidium staining by flow cytometry", "type": "functional, cell-based", "in_short": "as §1"}, "MDA-MB-231 [7]": {"test_system": "MDA-MB-231", "assay": "Antiproliferative activity against human MDA-MB-231 cells at 100 uM after 48 hrs"}, "MDA-MB-231 [8]": {"test_system": "MDA-MB-231", "assay": "Cell cycle arrest in human MDA-MB-231 cells assessed as accumulation at G2/M phase at 100 uM after 72 hrs using propidium staining by flow cytometry", "type": "functional", "in_short": "as §1"}, "MDA-MB-231 [9]": {"test_system": "MDA-MB-231", "assay": "Induction of apoptosis in human MDA-MB-231 cells at 100 uM using annexin V staining by flow cytometry", "type": "functional, cell-based", "conditions": "TDE = time-dependent effect", "in_short": "as §2"}, "MDA-MB-231 [10]": {"test_system": "MDA-MB-231", "assay": "Cell cycle arrest in human MDA-MB-231 cells assessed as accumulation at S phase at 100 uM after 24 to 72 hrs using propidium staining by flow cytometry", "type": "functional, cell-based", "in_short": "as §1"}}, "note": "Calls of active or inactive are those of the source. No cut-off for these calls is given here.", "data": [{"smiles": "CC(=O)Nc1c(C#N)sc2nc3ccccc3n12", "values": [{"measurement": "Activity", "setting": "MDA-MB-231 [1]", "value": 46.22, "unit": "%"}, {"measurement": "Activity", "setting": "MDA-MB-231 [2]", "value": 42, "unit": "%"}, {"measurement": "Activity", "setting": "MDA-MB-231 [3]", "value": 23.77, "unit": "%"}, {"measurement": "Activity", "setting": "MDA-MB-231 [4]", "value": 54.59, "unit": "%"}, {"measurement": "Activity", "setting": "MDA-MB-231 [5]", "value": 80, "unit": "%"}, {"measurement": "Activity", "setting": "MDA-MB-231 [6]", "value": "Active"}, {"measurement": "Activity", "setting": "MDA-MB-231 [7]", "value": "Active"}, {"measurement": "Activity", "setting": "MDA-MB-231 [8]", "value": 45.79, "unit": "%"}, {"measurement": "Activity", "setting": "MDA-MB-231 [9]", "value": "tde"}, {"measurement": "Activity", "setting": "MDA-MB-231 [10]", "value": "Active"}]}]}
